APJ antag: blocks the human apelin receptor APJ; inhibition, % at 20 µM; hit rate 0.32% among 330,000; CHO-K1 APJ beta-arrestin complementation, luminescence; P35414;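 active = inhibition above about 40% at 20 µM, limit read from the data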;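 note: cells challenged with 10 nM apelin-13 agonist together with compound; plate controls were apelin-13 plus DMSO wells for no effect and DMSO wells lacking apelin-13 for full effect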
APJ agonist: agonists of human APJ apelin receptor; hit rate 0.11% among 330,000; activation, % at 20 µM; P35414; CHO-K1 APJ PathHunter beta-arrestin, luminescence; 0% DMSO wells, 100% apelin; AID 2520;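 active = activation more than six SD over the plate average, tested at 20 µM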;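 note: 0% = DMSO alone and 100% = apelin-13 at 10 nM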
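Assay system: CHO-K1 cells stably expressing ProLink-tagged human APJ and arrestin–beta-gal acceptor. Compound dosing: 20 µM single point, 1% DMSO. Times: 16-18 h seeding, 90 min dark compound exposure, 60 min detection. Detection: beta-gal luminescence. Evaluation: APJ–arrestin association signal. Controls: negative DMSO alone, positive Apelin-13 at 10 nM.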
CXCR6 block: CXCR6 (human) receptor inhibition; O00574; CHO-K1 PathHunter CXCR6 beta-arrestin, luminescence; inhibition, % at 20 µM; hit rate 0.36% among 360,000; AID 602244; in the data active = inhibition above about 34%, passing the limit was not always enough;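 note: antagonist mode with CXCL16 agonist at 10 nM final; 0% = 10 nM CXCL16 with DMSO and 100% = unstimulated wells without agonist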
B2AR ag: agonists of human beta-2 adrenergic receptor inducing internalization | P07550 | Am2.2-beta2AR cells, FAP receptor internalization, flow cytometry | response, % (test concentration not listed) | hit rate 0.43% among 340,000;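 active = response above a set limit, near 3 SD of response in nonfluorescent compounds, cut at about 42% in these data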
Target sequence (P07550 whole entry, looked up): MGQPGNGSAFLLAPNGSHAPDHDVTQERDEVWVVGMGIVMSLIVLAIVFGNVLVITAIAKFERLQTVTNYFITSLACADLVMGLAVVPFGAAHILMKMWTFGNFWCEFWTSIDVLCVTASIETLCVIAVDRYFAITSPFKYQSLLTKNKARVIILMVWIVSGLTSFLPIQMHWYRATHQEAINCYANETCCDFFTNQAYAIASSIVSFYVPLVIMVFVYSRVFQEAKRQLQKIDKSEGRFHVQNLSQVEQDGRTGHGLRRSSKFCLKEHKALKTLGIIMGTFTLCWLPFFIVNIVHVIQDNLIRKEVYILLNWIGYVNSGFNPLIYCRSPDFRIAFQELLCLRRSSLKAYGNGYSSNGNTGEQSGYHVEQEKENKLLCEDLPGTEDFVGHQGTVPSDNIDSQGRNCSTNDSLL
CCR6 antag: blocks CCL20-driven beta-arrestin recruitment at human CCR6 | P51684 | CHO-K1 CCR6 PathHunter beta-arrestin, luminescence, CCL20-stimulated | inhibition, % at 20 µM | hit rate 0.49% among 340,000 | AID 493098;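 active = compounds whose inhibition of the agonist-driven luminescence signal at 20 µM reaches about 50%, limit read from the data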;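 note: cells stimulated with CCL20 at 14 nM final; plate controls were DMSO with CCL20 for no effect and DMSO without agonist for full effect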
EBI2 block: blocks human EBI2 receptor beta-arrestin signaling; EBI2 beta-arrestin recruitment, luminescence, 7a,25-OHC stimulated; inhibition, % at 5 µM; hit rate 0.81% among 360,000; in the data active = inhibition above about 38%;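 note: enzyme fragment complementation signal reports receptor beta-arrestin coupling in cells; 0% = agonist plus DMSO wells and 100% = wells without agonist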
Target sequence (P32249 whole entry, looked up, the tested form may be a part): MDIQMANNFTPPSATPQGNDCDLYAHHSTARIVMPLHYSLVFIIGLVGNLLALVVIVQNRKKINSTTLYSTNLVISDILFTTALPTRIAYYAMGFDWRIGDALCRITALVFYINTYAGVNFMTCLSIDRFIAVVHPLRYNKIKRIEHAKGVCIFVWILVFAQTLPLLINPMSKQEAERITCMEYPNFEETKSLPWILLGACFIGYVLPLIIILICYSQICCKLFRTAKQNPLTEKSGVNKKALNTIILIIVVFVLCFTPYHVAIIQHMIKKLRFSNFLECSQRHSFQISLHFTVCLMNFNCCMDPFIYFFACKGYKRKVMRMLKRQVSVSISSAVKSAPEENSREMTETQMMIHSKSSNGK
APJ antag confirm: confirmation of human APJ apelin receptor antagonists; shares compounds with APJ antag; APJ beta-arrestin recruitment, luminescence, antagonist mode; inhibition, % at 20 µM; hit rate 66% among 950; AID 2766; in the data active = inhibition above about 50%
Beta2AR ag CP1: agonists of human beta-2 adrenergic receptor. percent response (surface receptor), % at 10 µM. shares compounds with B2AR ag. hit rate 25% among 1,100. Am2.2-beta2AR cells, FAP surface receptor, flow cytometry; active compounds read low;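 active = surface receptor percent response at or below 58%, roughly 3 SD from nonfluorescent compounds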
B2AR FAP counter: counter-screen for beta-2AR agonists: fluorescence in Am2.2 cells. shares compounds with B2AR ag. FAP fluorogen flow cytometry, fluorescence counterscreen; active compounds read low. calls only at 10 µM. 1,100 tested, under 10 active. AID 588765;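 active = percent response below a set limit in fluorescence channel 1 and below 50% in channel 8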
CXCR6 antag conf: CXCR6 antagonism confirmation, single concentration; shares compounds with CXCR6 block; CHO-K1 CXCR6 PathHunter beta-arrestin, luminescence; inhibition, % at 20 µM; hit rate 65% among 700;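 active = mean inhibition over four retests above 40%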;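 note: receptor stimulated with 10 nM CXCL16 agonist; beta-galactosidase fragment complementation upon beta-arrestin recruitment to receptor; plate controls were CXCL16 plus DMSO for no effect and DMSO without CXCL16 for full effect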
EBI2 antag conf: confirmation of human EBI2 receptor antagonists; inhibition, % at 5 µM; hit rate 29% among 2,400; shares compounds with EBI2 block; EBI2 beta-arrestin luminescence, 7a,25-OHC antagonism;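 active = inhibition of at least 50%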
EBI2 agonist: counter-screen for EBI2 antagonists: EBI2 agonist activity; activation, % at 5 µM; 2,400 tested, under 10 active; AID 652000; EBI2-expressing cells, agonist mode, luminescence, 60 min; 0% vehicle, 100% 7α,25-dihydroxycholesterol control; shares compounds with EBI2 block;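 active = activation of at least 50%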
bGal counter: counter-screen for EBI2 antagonists: E. coli beta-galactosidase inhibition | shares compounds with EBI2 block | purified beta-galactosidase, luminescent Galacton Star, 15 min | inhibition, % at 5 µM | hit rate 1% among 2,400 | AID 652176;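 active = replicate-average signal at least 3 plate SD below neutral wells, shown as high inhibition, flagging enzyme-inhibiting false positives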;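 note: 0% = DMSO wells with enzyme and 100% = wells lacking enzyme; higher means stronger loss of beta-gal luminescence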
* hit, by the source's call; i = inactive; nt = no result shown. The list is not random: actives were taken first. Their share in the collection is about 1.8%.

SMILES	APJ antag	APJ agonist	CXCR6 block	B2AR ag	CCR6 antag	EBI2 block	B2AR FAP counter	others
COc1ccc(OCC(=O)NC2CCCN(Cc3ccc(Cl)cc3)C2)cc1 (configuration not stated)	-12.0	-10.0	5.3	-0.4	15.0	8.6	nt
COc1ccc(-n2c(Cc3cc(=O)[nH]c(=O)[nH]3)nnc2SCC(=O)NC2CCCC2)cc1	-48.6	-3.1	-0.5	51.7*	-7.9	3.4	i	Beta2AR ag CP1=88.0
COC(=O)[C@]12CCCCC=C1N(Cc1ccco1)C(=O)[C@H](CC(=O)N1CCOCC1)C2	nt	nt	-1.1	nt	nt	-11.8	nt
CC1CC2(C)Oc3ccccc3CC2C(C)C1CNCCCN(C)C (configuration not stated)	3.4	-2.6	-3.4	42.1*	21.7	-10.8	i	Beta2AR ag CP1=77.5
CC(=O)O[C@H]1CC[C@@]2(C)C(CCC3C2CC[C@]2(C)OC(=O)CCC32)C1 (some centres not stated)	4.2	-3.4	0.8	-5.9	3.2	1.6	nt
CN(C)c1nc(SCc2ccccc2Cl)nc2c1CCCC2	13.1	-5.5	2.1	43.2*	9.9	-0.1	i	Beta2AR ag CP1=130.8
Cc1ccc(C(=O)CNc2ccc(Br)cc2)cc1	84.5*	-16.2	39.2	5.2	56.1*	73.5*	nt	APJ antag confirm=102.4*;EBI2 antag conf=65.7*;EBI2 agonist=-3.8;bGal counter=3.7
O=C(COC(=O)CNS(=O)(=O)c1ccccc1)Nc1ccc(Cl)cn1	-3.4	-1.0	-1.3	2.1	-3.0	-3.5	nt
Cn1nnnc1Sc1ncnc2scc(-c3ccc(Br)cc3)c12	5.4	-2.9	2.5	67.8*	20.9	18.1	i	Beta2AR ag CP1=32.4*
COC(=O)[C@H](NC(=O)c1cc(-c2ccccc2)sc1N)C(C)C	nt	nt	nt	nt	nt	17.9	nt
CCOc1ccc(S(=O)(=O)N2CCN(C(=O)c3ccco3)CC2)cc1	15.6	-5.4	-13.8	-3.5	-0.8	-7.3	nt
CC(C)c1ccccc1OCCNC(=O)c1cccnc1	2.4	-4.9	1.5	-1.1	5.7	-10.3	nt
Cc1ccc(C(=O)CC(=O)c2ccc(C(C)(C)C)cc2)cc1	-1.8	-2.6	-5.7	4.8	21.9	16.5	nt
COc1ncnc2c1oc1nc(C)c3c(c12)CC(C)(C)OC3	5.1	-2.7	-5.0	8.6	4.6	-2.1	i	Beta2AR ag CP1=78.8
COc1ccccc1N1CCN(C(=O)c2cc(-c3ccccc3O)on2)CC1	-10.2	-1.9	4.5	2.2	12.6	17.1	nt
CC(=O)OCCCNc1cc(Sc2ccc(C)cc2)c2nonc2c1[N+](=O)[O-]	71.0*	-7.7	70.7*	8.7	70.1*	85.3*	nt	APJ antag confirm=103.2*;EBI2 antag conf=45.4;EBI2 agonist=-1.0;bGal counter=1.8
CC(=O)Nc1ccc(-c2nnc(SCc3ccc(C)cc3)n2C)cc1	-7.9	-4.0	2.4	42.3*	-22.1	-7.7	i	Beta2AR ag CP1=67.2
Cc1c(Cl)cccc1N1C(=O)C(N2C(=O)c3cccc([N+](=O)[O-])c3C2=O)C1c1cccs1 (configuration not stated)	-9.0	0.3	-5.6	51.9*	-36.7	48.1*	i	Beta2AR ag CP1=96.3
NC(=O)CC(NC(=O)c1ccccc1)c1ccc(NCCCN2CCCC2=O)c([N+](=O)[O-])c1 (configuration not stated)	22.1	-2.9	-13.1	90.1*	9.2	-12.9	i	Beta2AR ag CP1=36.3*
O=c1[nH]c2ccccc2cc1CN(Cc1ccco1)S(=O)(=O)c1ccc(F)cc1	1.7	9.7	2.1	-13.4	6.7	0.3	i	Beta2AR ag CP1=142.2
NC(CCc1ccccc1)c1csc(Nc2nncc3ccccc23)n1 (configuration not stated)	nt	nt	3.9	nt	nt	-10.1	nt
CC(Sc1nc(-c2ccccc2)cc(C(F)(F)F)n1)C(=O)N1CCC(C(N)=O)CC1 (configuration not stated)	8.6	2.2	2.2	-2.1	7.9	-3.7	i	Beta2AR ag CP1=133.7
C/C(=N\NC(=O)COc1ccccc1-c1ccccc1)c1ccccn1	61.7*	-9.9	66.4*	-0.7	89.2*	62.0*	nt	APJ antag confirm=88.2*;CXCR6 antag conf=102.3*;EBI2 antag conf=71.4*;EBI2 agonist=-1.5;bGal counter=5.4
O=C(NC1CCC(Oc2ccc(C(=O)O)cc2)CC1)NC12CC3CC(CC(C3)C1)C2 (configuration not stated)	6.6	-0.8	-1.4	2.0	0.5	1.1	nt
O=C(NC1CCc2ccccc21)c1cc(COc2cncc(Cl)c2)on1 (configuration not stated)	3.1	2.9	-10.7	5.4	8.7	12.9	i	Beta2AR ag CP1=123.2
SMILES	APJ antag	APJ agonist	CXCR6 block	B2AR ag	CCR6 antag	EBI2 block	B2AR FAP counter	others
Cc1ccc(-n2c(C)nn(Cc3ccc([N+](=O)[O-])cc3)c2=O)cc1	7.6	-1.0	8.1	-2.4	-20.6	2.7	nt
Cn1nc(-c2ccc(C(=O)NCCO)cc2)c2ccccc2c1=O	-23.4	-1.5	2.6	-4.6	-9.7	-11.7	i	Beta2AR ag CP1=110.5
CC1(C)CC(=O)C(C=Nc2ccc(C(=O)c3ccccc3)cc2N=CC2=C(O)CC(C)(C)CC2=O)=C(O)C1	119.7*	-17.8	103.4*	11.0	111.0*	74.1*	nt	APJ antag confirm=155.7*;CXCR6 antag conf=114.5*;EBI2 antag conf=93.1*;EBI2 agonist=-5.7;bGal counter=82.6*
Cc1ccc2nc3sc(C(=O)N4CCCc5ccccc54)c(N)c3cc2c1	75.9*	-13.3	-3.4	-53.1	18.8	53.8*	nt	APJ antag confirm=-8.2;EBI2 antag conf=54.9*;EBI2 agonist=-0.1;bGal counter=10.3
CC(Sc1nc(-c2ccccc2)cc(C(F)(F)F)n1)C(=O)O (configuration not stated)	4.6	-2.6	3.1	6.2	12.0	-5.8	nt
Cc1ccc(OCc2cc(C(=O)NCc3cnn(-c4cccc(F)c4)c3)no2)cn1	-7.8	-6.5	5.5	97.4*	18.4	10.5	i	Beta2AR ag CP1=16.0*
COc1cc(C=NO)nc(-c2ccccn2)c1	nt	nt	-14.5	-32.0	-11.4	-29.3	nt
CCOC(=O)C1C(C)N=C2SCC(=O)N2C1c1cccc(Br)c1 (configuration not stated)	41.1*	-6.4	-2.2	2.2	22.7	38.0*	nt	APJ antag confirm=32.9;EBI2 antag conf=-5.8;EBI2 agonist=-0.6;bGal counter=-11.3
